Tests used:
Heart [1] = assay: Biodistribution in LPS treated C57BL/6N mouse heart at 50 uCi/110 uL, iv administered 6 hrs […] LPS challenge measured after 30 mins post drug dose; format: ADME, organism-based; details: in vivo, 0.5 h
Outline: (§1)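 Male C57BL/6N mice aged 6-8 weeks received E. coli O127:B8 LPS in PBS, 10 mg/kg i.v., 6 h before tracer. Tracer ~50 μCi in 10% ethanol/saline, i.v. tail vein. Sacrifice was at 5 min, 30 min, 1 h or 2 h post-injection. Organs were weighed and gamma-counted with injectate standards. Data are %ID/g, mean ± SD, n = 4.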

Muscle tissue [2] = assay: Biodistribution in LPS treated C57BL/6N mouse muscle at 50 uCi/110 uL, iv administered 6 hrs […] LPS challenge measured after 1 hr post drug dose; format: ADME, organism-based; details: in vivo
Outline: (§2)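 Male C57BL/6N mice, 6-8 weeks; LPS (E. coli O127:B8) in PBS, 10 mg/kg i.v., given 6 h before tracer. HPLC-purified [18F]tracer ~50 μCi in 10% ethanol/saline i.v. via tail vein. Killed at 5 min, 30 min, 1 h or 2 h; tissues weighed and gamma-counted against diluted injectate standards. Reported as %ID/g, mean ± SD, n = 4.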

Brain [3] = assay: Biodistribution in LPS treated C57BL/6N mouse brain at 50 uCi/110 uL, iv administered 6 hrs […] LPS challenge measured after 1 hr post drug dose; format: ADME, organism-based; details: in vivo; outline: as §1
Liver [4] = assay: Biodistribution in LPS treated C57BL/6N mouse liver at 50 uCi/110 uL, iv administered 6 hrs […] LPS challenge measured after 1 hr post drug dose; format: ADME, organism-based; details: in vivo; outline: as §2
Kidney [5] = assay: Biodistribution in C57BL/6N mouse kidney at 50 uCi/110 uL, iv after 30 mins; format: ADME, organism-based; details: in vivo, 0.5 h
Outline: (§3)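 Untreated (control) male C57BL/6N mice aged 6-8 weeks. HPLC-purified tracer, ~50 μCi in 10% ethanol/saline, given i.v. via the tail vein. Mice were sacrificed at 5 min, 30 min, 1 h and 2 h post-injection. Tissues were removed, weighed and gamma-counted against diluted injectate standards. Data are %ID/g, mean ± SD, n = 4.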

Kidney [6] = assay: Biodistribution in C57BL/6N mouse kidney at 50 uCi/110 uL, iv after 1 hr; format: ADME, organism-based; details: in vivo; outline: as §3
Bone [7] = assay: Biodistribution in C57BL/6N mouse bone at 50 uCi/110 uL, iv after 5 mins; format: ADME, organism-based, Bone element; details: in vivo; outline: as §3
Lung [8] = assay: Biodistribution in C57BL/6N mouse lung at 50 uCi/110 uL, iv after 1 hr; format: ADME, organism-based; details: in vivo; outline: as §3
Bone [9] = assay: Biodistribution in LPS treated C57BL/6N mouse bone at 50 uCi/110 uL, iv administered 6 hrs […] LPS challenge measured after 2 hrs post drug dose; format: ADME, organism-based, Bone element; details: in vivo; outline: as §1
Liver [10] = assay: Biodistribution in LPS treated C57BL/6N mouse liver at 50 uCi/110 uL, iv administered 6 hrs […] LPS challenge measured after 5 mins post drug dose; format: ADME, organism-based; details: in vivo; outline: as §2
[11] = Metabolic stability in Sprague-Dawley rat plasma assessed as parent compound remaining at 400 uCi, iv after 30 mins by HPLC; format: ADME, organism-based; details: read-out: Stability
Outline: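 Anesthetized male Sprague-Dawley rat given 400 μCi [18F]tracer in 10% ethanol/saline i.v. via tail vein. Blood drawn by cardiac puncture at 5 and 30 min. Plasma separated by centrifugation, treated with 3 equivalents of acetonitrile and centrifuged; supernatant filtered and analysed by HPLC. Samples kept on ice.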

Muscle tissue [12] = assay: Biodistribution in C57BL/6N mouse muscle at 50 uCi/110 uL, iv after 2 hrs; format: ADME, organism-based; details: in vivo; outline: as §3
Kidney [13] = assay: Biodistribution in LPS treated C57BL/6N mouse kidney at 50 uCi/[…], iv administered […] measured after 5 mins post drug dose; format: ADME, organism-based; details: in vivo; outline: as §2
Bone [14] = assay: Biodistribution in LPS treated C57BL/6N mouse bone at 50 uCi/110 uL, iv administered 6 hrs before LPS challenge measured after 1 hr post drug dose; format: ADME, organism-based, Bone element; details: in vivo, in the assay text read “6 hrs after LPS challenge” for “6 hrs before LPS challenge”; outline: as §1
Heart [15] = assay: Biodistribution in C57BL/6N mouse heart at 50 uCi/110 uL, iv after 1 hr; format: ADME, organism-based; details: in vivo; outline: as §3
Heart [16] = assay: Biodistribution in LPS treated C57BL/6N mouse heart at 50 uCi/110 uL, iv administered 6 hrs […] LPS challenge measured after 2 hrs post drug dose; format: ADME, organism-based; details: in vivo; outline: as §1
Blood [17] = assay: Biodistribution in C57BL/6N mouse blood at 50 uCi/110 uL, iv after 2 hrs; format: ADME, organism-based; details: in vivo; outline: as §3
Kidney [18] = assay: Biodistribution in LPS treated C57BL/6N mouse kidney at 50 uCi/110 uL, iv administered 6 hrs […] LPS challenge measured after 2 hrs post drug dose; format: ADME, organism-based; details: in vivo; outline: as §2
Bone [19] = assay: Biodistribution in C57BL/6N mouse bone at 50 uCi/110 uL, iv after 1 hr; format: ADME, organism-based, Bone element; details: in vivo; outline: as §3
Liver [20] = assay: Biodistribution in LPS treated C57BL/6N mouse liver at 50 uCi/110 uL, iv administered 6 hrs […] LPS challenge measured after 30 mins post drug dose; format: ADME, organism-based; details: in vivo, 0.5 h; outline: as §2
Brain [21] = assay: Biodistribution in C57BL/6N mouse brain at 50 uCi/110 uL, iv after 1 hr; format: ADME, organism-based; details: in vivo; outline: as §3
Brain [22] = assay: Biodistribution in LPS treated C57BL/6N mouse brain at 50 uCi/110 uL, iv administered 6 hrs […] LPS challenge measured after 2 hrs post drug dose; format: ADME, organism-based; details: in vivo; outline: as §1
Lung [23] = assay: Biodistribution in LPS treated C57BL/6N mouse lung at 50 uCi/110 uL, iv administered 6 hrs […] LPS challenge measured after 30 mins post drug dose; format: ADME, organism-based; details: in vivo, 0.5 h; outline: as §2
Bone [24] = assay: Biodistribution in C57BL/6N mouse bone at 50 uCi/110 uL, iv after 30 mins; format: ADME, organism-based, Bone element; details: in vivo, 0.5 h; outline: as §3
Lung [25] = assay: Biodistribution in C57BL/6N mouse lung at 50 uCi/110 uL, iv after 2 hrs; format: ADME, organism-based; details: in vivo; outline: as §3
Brain [26] = assay: Biodistribution in C57BL/6N mouse brain at 50 uCi/110 uL, iv after 30 mins; format: ADME, organism-based; details: in vivo, 0.5 h; outline: as §3
Muscle tissue [27] = assay: Biodistribution in LPS treated C57BL/6N mouse muscle at 50 uCi/110 uL, iv administered 6 hrs […] LPS challenge measured after 30 mins post drug dose; format: ADME, organism-based; details: in vivo, 0.5 h; outline: as §2
Liver [28] = assay: Biodistribution in C57BL/6N mouse liver at 50 uCi/110 uL, iv after 5 mins; format: ADME, organism-based; details: in vivo; outline: as §3
Heart [29] = assay: Biodistribution in C57BL/6N mouse heart at 50 uCi/110 uL, iv after 2 hrs; format: ADME, organism-based; details: in vivo; outline: as §3
Mus musculus = assay: Biodistribution in LPS treated C57BL/6N mouse at 5 uCi, iv co-administered with nonselective NOS inhibitor 2-amino-4-methylpyridine measured after 1 hr; format: ADME, organism-based; details: in vivo
Blood [30] = assay: Biodistribution in LPS treated C57BL/6N mouse blood at 50 uCi/110 uL, iv administered 6 hrs […] LPS challenge measured after 2 hrs post drug dose; format: ADME, organism-based; details: in vivo; outline: as §1
Blood [31] = assay: Biodistribution in C57BL/6N mouse blood at 50 uCi/110 uL, iv after 30 mins; format: ADME, organism-based; details: in vivo, 0.5 h; outline: as §3
Lung [32] = assay: Biodistribution in C57BL/6N mouse lung at 50 uCi/110 uL, iv after 5 mins; format: ADME, organism-based; details: in vivo; outline: as §3
Blood [33] = assay: Biodistribution in LPS treated C57BL/6N mouse blood at 50 uCi/110 uL, iv administered 6 hrs […] LPS challenge measured after 1 hr post drug dose; format: ADME, organism-based; details: in vivo; outline: as §1

Cc1cc(N)nc(CC(C)[18F])c1 (centres undefined)
Drug uptake (Heart [1]): 1.02 % ID/g
Drug uptake (Muscle tissue [2]): 0.78 % ID/g
Drug uptake (Brain [3]): 0.19 % ID/g
Drug uptake (Liver [4]): 2.63 % ID/g
Drug uptake (Kidney [5]): 7.3 % ID/g
Drug uptake (Kidney [6]): 2.2 % ID/g
Drug uptake (Bone [7]): 1.52 % ID/g
Drug uptake (Lung [8]): 0.31 % ID/g
Drug uptake (Bone [9]): 3.77 % ID/g
Drug uptake (Liver [10]): 24.6 % ID/g
remaining at 0.5 h [11]: 20.2%
Drug uptake (Muscle tissue [12]): 0.34 % ID/g
Drug uptake (Kidney [13]): 26.7 % ID/g
Drug uptake (Bone [14]): 4.3 % ID/g
Drug uptake (Heart [15]): 0.19 % ID/g
Drug uptake (Heart [16]): 0.12 % ID/g
Drug uptake (Blood [17]): 0.27 % ID/g
Drug uptake (Kidney [18]): 0.91 % ID/g
Drug uptake (Bone [19]): 2.57 % ID/g
Drug uptake (Liver [20]): 7.06 % ID/g
Drug uptake (Brain [21]): 0.11 % ID/g
Drug uptake (Brain [22]): 0.07 % ID/g
Drug uptake (Lung [23]): 1.84 % ID/g
Drug uptake (Bone [24]): 2.26 % ID/g
Drug uptake (Lung [25]): 0.15 % ID/g
Drug uptake (Brain [26]): 0.28 % ID/g
Drug uptake (Muscle tissue [27]): 1.06 % ID/g
Drug uptake (Liver [28]): 33.2 % ID/g
Drug uptake (Heart [29]): 0.08 % ID/g
Activity (Mus musculus): Not Active
Drug uptake (Blood [30]): 0.23 % ID/g
Drug uptake (Blood [31]): 1.22 % ID/g
Drug uptake (Lung [32]): 3.33 % ID/g
Drug uptake (Blood [33]): 0.86 % ID/g

Source: ChEMBL document CHEMBL1153433, “Design and synthesis of 2-amino-4-methylpyridine analogues as inhibitors for inducible nitric oxide synthase and in vivo evaluation of [18F]6-(2-fluoropropyl)-4-methyl-pyridin-2-amine as a potential PET tracer for inducible nitric oxide synthase” (J Med Chem, 2009)
